# Assay results: ChEMBL document CHEMBL1671803, “Synthesis and evaluation of 11C-labeled imidazo[2,1-b]benzothiazoles (IBTs) as PET tracers for imaging β-amyloid plaques in Alzheimer's disease” (J Med Chem, 2011)
# The source made the active and inactive calls. No cut-off for these calls is given here.
# How the values were obtained:
# [1] = target: T1, Amyloid-beta precursor protein (Homo sapiens, UniProt P05067); experiment: Displacement of [3H]PiB from human amyloid beta (1-42) at 100 nM after 180 mins by liquid scintillation counter
# [2] = target: T1, Amyloid-beta precursor protein; experiment: Displacement of [3H]PiB from human amyloid beta (1-40) at 100 nM after 180 mins by liquid scintillation counter
# [3] = Drug uptake in Balb-C mouse brain assessed as compound remaining at 4-6 MBq after 30 mins by gamma counting; format: ADME, tissue-based; settings: read-out: Drug uptake
# How it was run: (§1)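 Normal Balb-C mice received an iv [11C]-labeled tracer. HPLC analysis of blood and brain homogenates was done at 10 and 30 min post-injection to give percent intact tracer (n=3).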
# [4] = Drug uptake in Balb-C mouse blood assessed as compound remaining after 10 mins at 4-6 MBq by gamma counting; format: ADME, tissue-based; settings: read-out: Drug uptake; how it was run: as §1
# [5] = test system: Brain; experiment: Drug uptake in Balb-C mouse brain at 4-6 MBq after 5 mins by gamma counting; format: ADME, tissue-based; settings: in vivo
# How it was run: (§2)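 Normal male Balb-C mice were given an iv [11C]-labeled compound. Brain uptake was measured as %ID/g at 5 and 30 min post-injection (n=5). Clearance is expressed as the 5 min/30 min %ID/g ratio.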
# [6] = Drug uptake in Balb-C mouse brain assessed as compound remaining at 4-6 MBq after 10 mins by gamma counting; format: ADME, tissue-based; settings: read-out: Drug uptake; how it was run: as §1
# [7] = Drug uptake in Balb-C mouse blood assessed as compound remaining at 4-6 MBq after 30 mins by gamma counting; format: ADME, tissue-based; settings: read-out: Drug uptake; how it was run: as §1
# [8] = test system: Mus musculus; experiment: Binding affinity to amyloid beta in iv dosed telencephalon region in APP/PS1 transgenic C57BL6/J mouse alzheimer's disease model after 5 to 30 mins by micro PET examination relative to control; format: functional, organism-based
# How it was run: (§3)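 APP/PS1 (ARTE10) homozygous female mice, 22 months old, with age- and gender-matched C57BL6/J female controls (two each). A single tail-vein bolus of [11C]5 mixed with [3H]1a (7.2 MBq) was given. Readouts were telencephalon/cerebellum ratios from three sources: μPET/CT coregistered to an MRI template (summed 20-30 min), dual-label digital autoradiography of 12 μm sections, and regional biodistribution, all at 30 min p.i.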
# [9] = Octanol-phosphate buffered saline partition coefficient, log P of the compound at pH 7.4; format: physicochemical
# [10] = test system: Mus musculus; experiment: Binding affinity to amyloid beta in telencephalon region in APP/PS1 transgenic C57BL6/J mouse alzheimer's disease model at 50.2 MBq, iv after 5 to 30 mins by micro PET examination relative to control; format: functional, organism-based; settings: 50.2 M, tested as the 11C-labelled form; how it was run: as §3
# [11] = test system: Mus musculus; experiment: Binding affinity to amyloid beta in cerebellum region in APP/PS1 transgenic C57BL6/J mouse alzheimer's disease model at 50.2 MBq, iv after 5 to 30 mins by MRI examination relative to control; format: functional, organism-based; settings: 50.2 M, tested as the 11C-labelled form; how it was run: as §3
# [12] = test system: Mus musculus; experiment: Binding affinity to amyloid beta in cerebellum region in APP/PS1 transgenic C57BL6/J mouse alzheimer's disease model at 50.2 MBq, iv after 5 to 30 mins by autoradiography analysis relative to control; format: functional, organism-based; settings: 50.2 M, tested as the 11C-labelled form; how it was run: as §3
# [13] = test system: Brain; experiment: Drug uptake in Balb-C mouse brain at 4-6 MBq after 30 mins by gamma counting; format: ADME, tissue-based; settings: in vivo, 0.5 h; how it was run: as §2
# [14] = test system: Mus musculus; experiment: Binding affinity to amyloid beta in telencephalon region in APP/PS1 transgenic C57BL6/J mouse alzheimer's disease model at 50.2 MBq, iv after 5 to 30 mins by MRI examination relative to control; format: functional, organism-based; settings: 50.2 M, tested as the 11C-labelled form; how it was run: as §3
# [15] = test system: Mus musculus; experiment: Binding affinity to amyloid beta in cerebellum region in APP/PS1 transgenic C57BL6/J mouse alzheimer's disease model at 50.2 MBq, iv after 5 to 30 mins by micro PET examination relative to control; format: functional, organism-based; settings: 50.2 M, tested as the 11C-labelled form; how it was run: as §3
# [16] = test system: Mus musculus; experiment: Binding affinity to amyloid beta in telencephalon region in iv dosed APP/PS1 transgenic C57BL6/J mouse alzheimer's disease model after 5 to 30 mins by autoradiography analysis relative to control; format: functional, organism-based; how it was run: as §3
# [17] = test system: Mus musculus; experiment: Binding affinity to amyloid beta in telencephalon region in APP/PS1 transgenic C57BL6/J mouse alzheimer's disease model at 50.2 MBq, iv after 5 to 30 mins by autoradiography analysis relative to control; format: functional, organism-based; settings: 50.2 M, tested as the 11C-labelled form; how it was run: as §3
# [18] = test system: Brain; experiment: Ratio of drug uptake in Balb-C mouse brain after 5 mins to drug uptake in Balb-C mouse brain after 30 mins; format: ADME, tissue-based; settings: in vivo; how it was run: as §2
# [19] = test system: Brain; experiment: Drug uptake in Balb-C mouse brain at 4-6 MBq by gamma counting; settings: in vivo
# [20] = tested as the 11C-labelled form
# T1 sequence (P05067 whole entry): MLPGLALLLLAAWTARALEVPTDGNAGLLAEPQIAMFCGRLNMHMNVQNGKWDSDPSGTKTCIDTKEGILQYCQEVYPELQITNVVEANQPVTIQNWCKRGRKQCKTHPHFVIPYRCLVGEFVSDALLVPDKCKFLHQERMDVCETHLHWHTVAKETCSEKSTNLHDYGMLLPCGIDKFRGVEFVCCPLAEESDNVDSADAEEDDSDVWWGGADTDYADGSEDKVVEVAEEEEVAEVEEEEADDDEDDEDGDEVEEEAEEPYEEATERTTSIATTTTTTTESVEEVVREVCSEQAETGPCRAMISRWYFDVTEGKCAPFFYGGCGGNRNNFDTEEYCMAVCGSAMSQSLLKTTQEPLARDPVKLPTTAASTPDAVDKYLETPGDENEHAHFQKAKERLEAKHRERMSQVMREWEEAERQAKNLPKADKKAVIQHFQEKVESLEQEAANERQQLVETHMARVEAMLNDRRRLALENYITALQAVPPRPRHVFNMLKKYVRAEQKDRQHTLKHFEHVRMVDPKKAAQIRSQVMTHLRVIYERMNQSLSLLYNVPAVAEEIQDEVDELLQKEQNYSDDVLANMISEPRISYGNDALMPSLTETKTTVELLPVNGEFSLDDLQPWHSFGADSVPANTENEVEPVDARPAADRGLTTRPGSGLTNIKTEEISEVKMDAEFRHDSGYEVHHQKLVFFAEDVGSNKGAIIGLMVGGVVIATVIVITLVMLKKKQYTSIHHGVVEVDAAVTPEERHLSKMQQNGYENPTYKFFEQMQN
Structure (SMILES),inhibition [1],inhibition [2],logD [9],Drug uptake [13],Drug uptake [19],also measured
COc1ccc2c(c1)sc1nc(-c3ccc(NC(C)=O)cc3)cn12,64%,44%,,,,
COc1ccc2c(c1)sc1nc(-c3ccc(N[11CH3])cc3)cn12,,,,,,remaining at 0.5 h [3]: 91%; remaining at 10 min [4]: 15%; Drug uptake [5]: Active; remaining at 10 min [6]: 95%; remaining at 0.5 h [7]: 7%
CNc1ccc(-c2cn3c(n2)sc2cc(OC)ccc23)cc1,97%,95%,1.7,0.7 % ID/g,,"Activity [8, 20]: Active; Activity [10]: Active; Activity [11]: inactive; Activity [12]: inactive; Activity [14]: Active; Activity [15]: inactive; Ki [1]: 5.8 nM; Activity [16, 20]: Active; Activity [17]: Active; Ratio [18]: 9.1; Ki [2]: 3.5 nM"
CNc1ccc(-c2nc3ccc(O)cc3s2)cc1,83%,88%,,,,Activity ([8]; tested as the 3H-labelled form): Active; Activity ([16]; tested as the 3H-labelled form): Active
COc1ccc2c(c1)sc1nc(-c3ccc(N)cc3)cn12,74%,57%,,,,
Oc1ccc2c(c1)sc1nc(-c3ccc(N4CCCC4)cc3)cn12,91%,91%,,,,
CNc1ccc(-c2cn3c(n2)sc2cc(O)ccc23)cc1,73%,46%,1.2,0.7 % ID/g,1.9 % ID/g,
CCN(CC)c1ccc(-c2cn3c(n2)sc2cc(OC)ccc23)cc1,91%,79%,2.2,0.7 % ID/g,1.9 % ID/g,
CCN(CC)c1ccc(-c2cn3c(n2)sc2cc(O)ccc23)cc1,91%,79%,,,,
CN(C)c1ccc(-c2cn3c(n2)sc2cc(O)ccc23)cc1,86%,85%,,,,
COc1ccc2c(c1)sc1nc(-c3ccc(N(C)C)cc3)cn12,91%,89%,1.9,0.7 % ID/g,1.9 % ID/g,
Nc1ccc(-c2cn3c(n2)sc2cc(O)ccc23)cc1,48%,48%,,,,
COc1ccc2c(c1)sc1nc(-c3ccc(N4CCCC4)cc3)cn12,82%,91%,1.9,0.7 % ID/g,1.9 % ID/g,
